Results taken from ChEMBL document CHEMBL4765342, “Substituted benzothiophene and benzofuran derivatives as a novel class of bone morphogenetic Protein-2 upregulators: Synthesis, anti-osteoporosis efficacies in ovariectomized rats and a zebrafish model, and ADME properties” (Eur J Med Chem, 2020).

Tests used:
[1] = Toxicity in BALB/c mouse assessed as muscle spasm at 50 to 100 mg/kg, ig administered for 14 days; format: organism-based; conditions: in vivo, po, 336 h, dose 50-100 mg/kg, time 14 day
In short: (§1)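 BALB/c mice, 10 per group, gavaged daily for 14 days at 50 or 100 mg/kg; blank control group included. Hair, behaviour and neurological signs (fremitus, convulsion, spasm, gait disturbance) were observed. At day 14, mice were weighed and given routine blood tests and serum biochemistry (ALT, AST, urea, creatinine; n = 10). Liver and kidney were examined on paraffin-embedded histology sections.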

[2] = Toxicity in BALB/c mouse assessed as convulsion at 50 to 100 mg/kg, ig administered for 14 days; format: organism-based; conditions: in vivo, po, 336 h, dose 50-100 mg/kg, time 14 day; in short: as §1
[3] = Toxicity in BALB/c mouse assessed as fremitus at 50 to 100 mg/kg, ig administered for 14 days; format: organism-based; conditions: in vivo, po, 336 h, dose 50-100 mg/kg, time 14 day; in short: as §1
[4] = Oral bioavailability in Sprague-Dawley rat at 10 mg/kg by LC-MS/MS analysis; format: ADME, organism-based; conditions: in vivo
In short: (§2)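 SD rats dosed iv or intragastrically. Plasma (50 µL) was mixed with diclofenac internal standard (50 ng/mL, 300 µL), vortexed, centrifuged at 4 °C, and the supernatant analysed by LC/MS/MS against spiked standard and QC curves. Noncompartmental parameters calculated; mean ± SD, n = 3 (bioavailability excepted).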

[5] = AUC (0 to infinity) in Sprague-Dawley rat at 10 mg/kg, po by LC-MS/MS analysis; format: ADME, organism-based; parameters: route oral, time infinity, dose 10 mg/kg; conditions: in vivo
In short: (§3)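 The acid metabolite of the parent ester was dosed directly to Sprague-Dawley rats, iv or intragastrically (n=3). Plasma (50 µL) was spiked with 5 µL DMSO, extracted with 300 µL acetonitrile containing 50 ng/mL diclofenac internal standard, then vortexed and centrifuged at 4 °C. Supernatant was quantified by LC/MS/MS against plasma calibration standards and QCs. AUC came from noncompartmental analysis.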

[6] = AUC (0 to t) in Sprague-Dawley rat at 10 mg/kg, po by LC-MS/MS analysis; format: ADME, organism-based; parameters: dose 10 mg/kg; conditions: in vivo
[7] = Half life in Sprague-Dawley rat at 10 mg/kg, po by LC-MS/MS analysis; format: ADME, organism-based; conditions: in vivo; in short: as §2
[8] = Tmax in Sprague-Dawley rat at 10 mg/kg, po by LC-MS/MS analysis; format: ADME, organism-based; conditions: in vivo; in short: as §2
[9] = AUC (0 to infinity) in Sprague-Dawley rat at 2 mg/kg, iv by LC-MS/MS analysis; format: ADME, organism-based; parameters: route intravenous, time infinity, dose 2 mg/kg; conditions: in vivo; in short: as §3
[10] = Half life in Sprague-Dawley rat at 2 mg/kg, iv by LC-MS/MS analysis; format: ADME, organism-based; conditions: in vivo; in short: as §2
[11] = Toxicity in Kunming mouse assessed as organism death administered orally for 3 days and observed for 17 days starting from drug administration; conditions: in vivo, po, 408 h, time 17 day
[12] = Apparent permeability across apical to basolateral side in human Caco-2 cells at 10 uM incubated for 2 hrs LC-MS/MS analysis; format: ADME, cell-based; conditions: Caco-2
In short: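 Caco-2 monolayers, apical to basolateral direction. Plates preincubated 30 min at 37 °C, then exposed to 10 µM compound for 2 h at 37 °C without shaking. Donor and receiver samples were quenched, centrifuged and measured by LC/MS/MS, in duplicate. Papp calculated from receiver concentration, area and time. Monolayer integrity checked by TEER and by Lucifer yellow leakage (30 min, 37 °C, ex 485/em 530 nm).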

Cytochrome P450 1A2 = target: T1, Cytochrome P450 1A2 (Homo sapiens, UniProt P05177); experiment: Inhibition of CYP1A2 in human liver microsomes using phenacetin as substrate incubated for 5 mins followed by NADPH addition and measured after 20 mins by LC-MS/MS analysis; format: ADME
T1 sequence (P05177 whole entry): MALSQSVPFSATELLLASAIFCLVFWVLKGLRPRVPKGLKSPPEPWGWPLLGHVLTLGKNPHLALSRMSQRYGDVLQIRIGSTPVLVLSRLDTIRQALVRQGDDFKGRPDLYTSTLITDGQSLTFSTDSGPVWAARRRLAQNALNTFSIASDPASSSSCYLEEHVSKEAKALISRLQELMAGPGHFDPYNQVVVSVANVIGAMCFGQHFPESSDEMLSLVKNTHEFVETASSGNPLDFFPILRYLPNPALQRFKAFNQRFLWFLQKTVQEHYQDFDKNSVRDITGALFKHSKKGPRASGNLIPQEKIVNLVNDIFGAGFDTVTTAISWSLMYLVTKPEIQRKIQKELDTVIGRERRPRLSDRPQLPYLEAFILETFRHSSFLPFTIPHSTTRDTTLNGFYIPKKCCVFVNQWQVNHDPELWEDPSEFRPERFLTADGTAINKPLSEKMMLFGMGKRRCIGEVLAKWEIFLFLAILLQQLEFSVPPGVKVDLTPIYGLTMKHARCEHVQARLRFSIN
In short: (§4)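 Human liver microsomes at 0.2 mg/mL mixed with probe substrates, preincubated 5 min at 37 °C. Reaction started with NADPH and run 20 min at 37 °C in a shaking bath. Quenched, held at -20 °C for 1 h, centrifuged, and the supernatant analysed by LC/MS/MS. Assay validated with specific inhibitors for each isoform.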

Cytochrome P450 2C9 = Cytochrome P450 2C9 (Homo sapiens, UniProt P11712); experiment: Inhibition of CYP2C9 in human liver microsomes using diclofenac as substrate incubated for 5 mins followed by NADPH addition and measured after 20 mins by LC-MS/MS analysis; format: ADME
Cytochrome P450 2C19 = Cytochrome P450 2C19 (Homo sapiens, UniProt P33261); experiment: Inhibition of CYP2C19 in human liver microsomes using omeprazole as substrate incubated for 5 mins followed by NADPH addition and measured after 20 mins by LC-MS/MS analysis; format: ADME; in short: as §4
[13] = Toxicity in BALB/c mouse assessed as effect on behavioral change at 50 to 100 mg/kg, ig administered for 14 days; format: organism-based; conditions: in vivo, po, 336 h, dose 50-100 mg/kg, time 14 day; in short: as §1
[14] = Toxicity in BALB/c mouse assessed as effect on liver megakaryocyte at 50 to 100 mg/kg, ig administered for 14 days; format: organism-based; conditions: in vivo, po, 336 h, dose 50-100 mg/kg, time 14 day; in short: as §1
[15] = Toxicity in BALB/c mouse assessed as inflammatory infiltration in liver at 50 to 100 mg/kg, ig administered for 14 days; format: organism-based; conditions: in vivo, po, 336 h, dose 50-100 mg/kg, time 14 day; in short: as §1
[16] = Toxicity in BALB/c mouse assessed as necrosis in renal tubular epithelial cells at 50 to 100 mg/kg, ig administered for 14 days; format: organism-based; conditions: in vivo, po, 336 h, dose 50-100 mg/kg, time 14 day
In short: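 BALB/c mice, 10 per group: untreated blank group plus low (50 mg/kg) and high (100 mg/kg) dose groups, intragastric once daily for 14 days. Hair, behaviour and neurological signs monitored throughout. At day 14 mice were weighed and dissected. Kidney and liver tissue was fixed in 3 mm pieces, dehydrated through graded alcohol, cleared in xylene, embedded in paraffin, sectioned and examined histopathologically.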

[17] = Hepatotoxicity in BALB/c mouse assessed as effect on serum ALT level at 50 to 100 mg/kg, ig administered for 14 days; format: toxicity, organism-based; conditions: in vivo, po, 336 h, dose 50-100 mg/kg, time 14 day; in short: as §1
[18] = Renal toxicity in BALB/c mouse assessed as effect on serum urea level at 50 to 100 mg/kg, ig administered for 14 days; format: organism-based; conditions: in vivo, po, 336 h, dose 50-100 mg/kg, time 14 day; in short: as §1
[19] = Renal toxicity in BALB/c mouse assessed as effect on serum creatinine level at 50 to 100 mg/kg, ig administered for 14 days; format: organism-based; conditions: in vivo, po, 336 h, dose 50-100 mg/kg, time 14 day; in short: as §1
in vitro = conditions: human, liver microsomes

Sequence of Cytochrome P450 2C19 (P33261 whole entry): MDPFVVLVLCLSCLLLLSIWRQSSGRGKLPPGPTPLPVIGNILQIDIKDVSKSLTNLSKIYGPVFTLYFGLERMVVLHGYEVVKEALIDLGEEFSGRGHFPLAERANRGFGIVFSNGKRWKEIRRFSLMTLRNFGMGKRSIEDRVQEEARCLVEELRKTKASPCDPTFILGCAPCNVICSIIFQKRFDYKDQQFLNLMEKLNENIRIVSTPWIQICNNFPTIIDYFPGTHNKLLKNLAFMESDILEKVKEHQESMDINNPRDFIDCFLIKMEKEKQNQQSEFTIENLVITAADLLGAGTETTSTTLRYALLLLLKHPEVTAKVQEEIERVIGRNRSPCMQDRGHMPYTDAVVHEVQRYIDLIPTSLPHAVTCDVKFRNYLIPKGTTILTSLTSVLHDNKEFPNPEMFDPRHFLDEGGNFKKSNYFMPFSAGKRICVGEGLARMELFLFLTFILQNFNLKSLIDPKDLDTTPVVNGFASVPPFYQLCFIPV
Sequence of Cytochrome P450 2C9 (P11712 whole entry): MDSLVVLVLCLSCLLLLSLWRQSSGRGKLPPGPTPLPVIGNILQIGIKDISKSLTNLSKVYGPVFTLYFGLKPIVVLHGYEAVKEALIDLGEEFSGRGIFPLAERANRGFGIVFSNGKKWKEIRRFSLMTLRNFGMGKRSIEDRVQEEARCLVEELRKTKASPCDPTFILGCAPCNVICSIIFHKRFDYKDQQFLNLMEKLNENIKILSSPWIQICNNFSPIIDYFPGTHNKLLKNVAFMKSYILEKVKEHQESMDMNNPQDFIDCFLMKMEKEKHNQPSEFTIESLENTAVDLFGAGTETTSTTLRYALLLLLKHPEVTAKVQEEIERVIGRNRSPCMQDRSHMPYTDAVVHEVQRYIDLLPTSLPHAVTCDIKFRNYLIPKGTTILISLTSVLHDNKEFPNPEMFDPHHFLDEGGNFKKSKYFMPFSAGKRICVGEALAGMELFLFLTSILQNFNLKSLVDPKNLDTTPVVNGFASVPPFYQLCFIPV

COc1ccc2cc(C(=O)NCCN(C)C)oc2c1.CS(=O)(=O)O
Activity [1]: Non-Toxic | Activity [2]: Non-Toxic | Activity [3]: Non-Toxic | bioavailability [4]: 83.1% | AUC(0-inf) [5]: 286 ng·h/mL | AUC(0-t) [6]: 278 ng·h/mL | half-life [7]: 4.53 h | Tmax [8]: 0.5 h | AUC(0-inf) [9]: 69 ng·h/mL | half-life [10]: 2.52 h | LD50 [11]: > 500 mg/kg/day | Papp A→B at 2 h, 10 µM [12]: 9.34 ×10⁻⁶ cm/s | IC50 (Cytochrome P450 1A2): > 10 µM | IC50 (Cytochrome P450 2C9): > 10 µM | IC50 (Cytochrome P450 2C19): > 10 µM | Activity [13]: Non-Toxic | Activity [14]: Toxic | Activity [15]: Toxic | Activity [16]: Toxic | Activity [17]: Non-Toxic | Activity [18]: Non-Toxic | Activity [19]: Non-Toxic | microsomal CLint at 0.5 h, 100 µM (in vitro): 6.73 µL/min/mg
